High-throughput results as filed in PubChem.
FXN GAA850 act: increases GAA850 frataxin promoter reporter activity; HEK293 lucGAA850 FXN promoter luciferase reporter, 24 h; percent of 10 µM SAHA response; activation, % at 6 µM; actives 0.56% (n = 360,000); AID 540364;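 active = activation above the average of all compounds screened plus 3 SD, cutoff fixed separately per campaign, cut at about 7.5% in these data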;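 note: 0% = DMSO wells and 100% = 10 µM SAHA wells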
AHR act: activates the human aryl hydrocarbon receptor. P35869. AHR-responsive luciferase reporter cells, luminescence. activation, % at 5 µM. actives 2.5% (n = 320,000); in the data active = activation above about 47%;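 note: 0% = vehicle wells and 100% = reference agonist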
SENP1 inh: blocks the human SENP1 SUMO protease catalytic domain | recombinant SENP1 catalytic domain, CyPet-SUMO1-YPet FRET cleavage | inhibition, % at 10 µM | actives 0.21% (n = 360,000) | AID 624204;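 active = inhibition at least 30% at 10 µM, raw YFP signal under a set limit, fluorescence ratio 0.5 to 1.5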;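 note: 0% = enzyme with DMSO and 100% = no enzyme wells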
Target sequence (Q9P0U3 419-644 limits assumed): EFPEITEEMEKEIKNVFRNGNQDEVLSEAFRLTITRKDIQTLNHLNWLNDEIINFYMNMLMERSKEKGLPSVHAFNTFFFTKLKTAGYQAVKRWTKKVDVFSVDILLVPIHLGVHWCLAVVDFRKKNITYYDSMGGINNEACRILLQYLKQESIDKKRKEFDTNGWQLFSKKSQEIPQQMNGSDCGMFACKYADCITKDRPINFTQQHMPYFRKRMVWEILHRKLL
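Material – human SENP1 catalytic domain · Input – SENP1 enzyme, 20 pM final · Compound dosing – single concentration of 10 µM compound, 0.5% DMSO final · Timing – enzyme reaction for 50 min at room temperature, dark · Measured by – FRET fluorescence in CFP and YFP emission channels · Control set – no-enzyme wells low, DMSO-plus-enzyme wells high control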
HDAC3 inhib: inhibitors of human histone deacetylase 3. O15379. recombinant HDAC3, fluorogenic peptide/trypsin coupled, fluorescence. inhibition, % at 8.3 µM. actives 0.15% (n = 320,000); in the data active = inhibition above about 26%, passing the limit was not always enough
Target sequence (O15379 whole entry, looked up): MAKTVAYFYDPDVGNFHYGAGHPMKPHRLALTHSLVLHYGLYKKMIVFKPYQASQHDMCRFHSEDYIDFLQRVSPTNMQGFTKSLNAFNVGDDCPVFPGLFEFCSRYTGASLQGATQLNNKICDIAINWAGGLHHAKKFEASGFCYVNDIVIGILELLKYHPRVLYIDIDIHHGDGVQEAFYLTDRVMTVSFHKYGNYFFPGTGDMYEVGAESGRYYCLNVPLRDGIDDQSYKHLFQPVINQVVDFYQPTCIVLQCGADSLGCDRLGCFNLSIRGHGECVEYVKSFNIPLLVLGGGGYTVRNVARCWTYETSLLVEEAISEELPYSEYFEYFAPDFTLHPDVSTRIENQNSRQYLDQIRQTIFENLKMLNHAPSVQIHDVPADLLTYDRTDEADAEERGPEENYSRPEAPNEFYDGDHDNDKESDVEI
M18AAP inhibitor: blocks P. falciparum M18 aspartyl aminopeptidase; inhibition, % at 7.35 µM; actives 1.2% (n = 290,000); recombinant PfM18AAP, H-Glu-NHMec fluorogenic cleavage;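 active = inhibition above the campaign mean inhibition over all tested compounds plus 3 SD, cut at about 28% in these data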;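 note: 0% = plate median of test compound wells and 100% = 2 mM ZnCl2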
Fh CTSL1 inh: cathepsin L1 inhibition, PFM18AAP counter-screen; recombinant F. hepatica cathepsin L1, Z-Leu-Arg-MCA fluorescence; inhibition, % at 5.96 µM; actives 0.49% (n = 300,000);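 active = inhibition above the mean of all tested compounds plus 3 SD, set per screening campaign, cut at about 17% in these data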;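 note: 0% = plate median of test compound wells and 100% = 1 µM Z-Phe-Ala-diazomethylketone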
Active calls of the source: *; / = no result shown. A selection: hits, their analogues and other compounds. The true share with any hit is near 4.2%.

SMILES | FXN GAA850 act | AHR act | SENP1 inh | HDAC3 inhib | M18AAP inhibitor | Fh CTSL1 inh
Cc1cc(N/N=C/c2ccc(N(C)C)cc2)c2ccccc2n1 | 1 | 49* | -49 | -102 | 24 | -3
CC(c1ccc2ccccc2c1)c1ccccc1C(=O)O (centres undefined) | 0 | / | 1 | / | / | /
Cc1ccnc(NC(=O)CSc2cc(=O)n(C)c3ccccc23)c1 | 2 | 39 | 1 | 0 | -12 | 3
CCOc1ccc(N=Nc2c(C)[nH]n(-c3ccccc3)c2=O)cc1 | 2 | 50* | -2 | -5 | -1 | -1
CC1(C(=O)NCc2ccccc2Br)CCN1Cc1ccc(-c2ccccc2)o1 (centres undefined) | 2 | / | -2 | / | / | /
CCOC(=O)C1=C(CS(=O)(=O)c2ccc(C)cc2)NC(=O)NC1c1cc(OC)c(O)c(OC)c1 (centres undefined) | -1 | -1 | 0 | 4 | 7 | 0
CC1CCCCN1C(=O)CSc1nnc(-c2cccnc2)o1 (centres undefined) | 0 | 1 | 2 | 1 | 0 | -1
COc1cccc(OCc2cc(/C=N/NC(=O)c3ccn[nH]3)ccc2OC)c1 | 3 | 63* | 1 | / | 5 | -1
CC(C)NCC1CCc2cc(CO)c([N+](=O)[O-])cc2N1 (centres undefined) | 0 | -1 | 0 | 1 | 1 | -3
CCOC(=O)c1ccc(NC(=O)c2nc[nH]c2C(=O)N[C@@H](C)CO)cc1 | 2 | / | 4 | / | / | /
CC(CCc1ccccc1)NC(=O)c1ccc(Cl)nc1 (centres undefined) | 0 | 0 | 1 | 0 | 8 | 17*
Cc1nn(C)c(Oc2ccccc2)c1CCNC(=O)CCl | -1 | -1 | 2 | 2 | 1 | 28*
NC(=O)N/N=C/c1ccc(-c2ccc([N+](=O)[O-])cc2)o1 | 6 | 21 | -34 | 16 | -1 | 1
CCCCC1(C)NC(=O)N(CC(=O)Nc2ccc(Cl)cc2C)C1=O (centres undefined) | 2 | 2 | 4 | -3 | / | /
Cc1ccc(S(=O)(=O)Nc2ccc(Cl)cc2O)cc1 | / | / | 3 | / | / | /
N#Cc1c(NCCCO)nc(-c2ccco2)c2c1CCCC2 | 2 | 19 | -30 | -2 | -7 | 18*
O=C(Nc1ccccc1F)Nc1cc(Cl)ccc1-n1cncn1 | 1 | 11 | 2 | -2 | -1 | -3
COc1cccc(C(O)c2nc(-c3ccccc3)cs2)c1 (centres undefined) | 2 | / | -2 | / | / | /
CNC(=O)c1[nH]cnc1C(=O)Nc1cccc(OC)c1 | 3 | 57* | 3 | -1 | 1 | -1
CC(C)C[C@H](NC(=O)c1nc[nH]c1C(=O)NCc1ccccc1)C(=O)OC(C)(C)C | 0 | 7 | -4 | 40* | 2 | 4
CCOC(=O)C1CCCN(C(=O)Cn2cnc3c2c(=O)n(C)c(=O)n3C)C1 (centres undefined) | -1 | -2 | 3 | 3 | -6 | 1
O=C(NC1CC1)C1CCN(c2nc3ccccc3s2)CC1 | 1 | 7 | -1 | 1 | -1 | -5
COc1ccc(OC)c(NC(=O)c2cc3ccccc3o2)c1 | 4 | 61* | 1 | -11 | 3 | 2
CN1CC(O)(C(O)C(O)C(O)CO)SC1=S (centres undefined) | 1 | / | 1 | / | / | /
CN(C)c1ccncc1C(=O)Nc1ccc(F)cc1F | 1 | 3 | 4 | -6 | 7 | -1
SMILES | FXN GAA850 act | AHR act | SENP1 inh | HDAC3 inhib | M18AAP inhibitor | Fh CTSL1 inh
NNC(=O)c1sc2nc(N3CCOCC3)c3c(c2c1N)CCCC3 | 1 | 22 | -106 | -13 | -2 | -1
CCSc1ncc(/C=N/Nc2ccc(F)cc2)n1C | -1 | 77* | 29 | -6 | -42 | 4
CN(Cc1ccc(Cl)cc1)C(=O)c1[nH]c(C(F)(F)F)nc1-c1ccccc1 | / | / | 1 | / | / | /
Cc1ccc(S(=O)(=O)N2CCOCC2)cc1NC(=O)CN1CCN(C)CC1 | 0 | 0 | 1 | -2 | / | /
O=C(/C=C/c1ccco1)NC1CCCC1 | 1 | 3 | -4 | -2 | -1 | 59*
O=C(CSCc1ccco1)c1ccc(Cl)s1 | / | -4 | / | 90* | 6 | -1
Cc1[nH]c2ccccc2c1/C=N/NC(=O)CNC(=O)c1ccco1 | 1 | 12 | -1 | 6 | 3 | -2
CC(=O)c1cccc(NC(=O)c2ccc(N(C)S(=O)(=O)c3ccc(C)cc3)cc2)c1 | 1 | 48* | 3 | -3 | 7 | 6
Cc1nc(S/C(=C/c2ccc(-c3ccc(Cl)cc3)o2)C(=O)O)n[nH]1 | 1 | 57* | -15 | 0 | 0 | 7
O=C(/C=C\c1cn(-c2ccccc2)nc1-c1ccccc1)Nc1nccs1 | 5 | 73* | -1 | -2 | -1 | 2
CC(=O)NCCc1cnc[nH]1 | 10* | 0 | 2 | -7 | -1 | -1
CCCCCC(=O)N1C[C@H](n2cc(-c3ccc(F)cc3)nn2)[C@@H](O)C[C@@H]1c1ccc(Cl)cc1 | 0 | / | -1 | / | / | /
NNC(=O)c1nnsc1-c1csnn1 | 1 | / | 2 | / | / | /
COc1ccc(C(=O)N2CCNC(=O)C2CC(=O)Nc2cc(Cl)ccc2OC)cc1 (centres undefined) | -1 | -1 | 0 | 5 | 2 | -2
CCCc1c(C(=O)N/N=C/c2ccc3c(c2)OCO3)nnn1-c1nonc1N | 0 | / | 1 | / | / | /
O=C(/C=C/c1ccccc1O)c1ccc(Cl)cc1 | 1 | 66* | 4 | 6 | 25 | -2
Cc1ccc(S(=O)(=O)N(Cc2cccc(F)c2)C(=O)N2CCN(C)CC2)cc1 | 1 | -3 | 0 | 0 | / | 6
CCC1CCCCN1C(=O)Cn1c(=O)oc2ccccc21 (centres undefined) | 2 | 1 | 4 | 7 | 29* | 4
CC(=O)NC1(C)CCC2CC1C(C)=NC2(C)C (centres undefined) | / | / | 3 | / | / | /
O=[N+]([O-])c1ccc(Cl)c(S(=O)(=O)Nc2cccc(S(=O)(=O)NC3=NCCC3)c2)c1 | 0 | 52* | 2 | 4 | / | /
O=C(Nc1ccc2ccccc2c1)c1ccccc1O | -1 | 48* | -1 | 1 | -1 | 3
COc1ccc2c(c1)[C@H]1[C@H](CO2)[C@H](c2ccccc2)[C@]2(C)C(=O)N(CC3CCCO3)CC(=O)N12 (some centres undefined) | 0 | -5 | 2 | 0 | / | /
OCCCNc1nc(-c2ccc(Cl)cc2)nnc1-c1ccccc1 | 7 | 64* | -2 | 0 | 5 | 2
CN(C)c1ccc(N/C=C/C(=O)c2ccco2)cc1 | -1 | 27 | 71* | 6 | 21 | 1
